# Compound activity as filed in PubChem.
# Compounds with a hit are over-represented: about 1.3% of the library has one in this group of screens.
# CHT PAM = CHT positive allosteric modulators, primary screen, cell-based, membrane potential dye, choline EC20. B-score at 10 µM. CHT-expressing cells; hits give high values; LV-AA mutant CHT in HEK293 cells. 310,000 compounds, 0.49% hits. AID 488977, 2010;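 active = initial fluorescence not abnormally high and integrated response B-score, plate-corrected, over 3 SD above library mean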
# Target sequence (Q9GZV3 whole entry, looked up): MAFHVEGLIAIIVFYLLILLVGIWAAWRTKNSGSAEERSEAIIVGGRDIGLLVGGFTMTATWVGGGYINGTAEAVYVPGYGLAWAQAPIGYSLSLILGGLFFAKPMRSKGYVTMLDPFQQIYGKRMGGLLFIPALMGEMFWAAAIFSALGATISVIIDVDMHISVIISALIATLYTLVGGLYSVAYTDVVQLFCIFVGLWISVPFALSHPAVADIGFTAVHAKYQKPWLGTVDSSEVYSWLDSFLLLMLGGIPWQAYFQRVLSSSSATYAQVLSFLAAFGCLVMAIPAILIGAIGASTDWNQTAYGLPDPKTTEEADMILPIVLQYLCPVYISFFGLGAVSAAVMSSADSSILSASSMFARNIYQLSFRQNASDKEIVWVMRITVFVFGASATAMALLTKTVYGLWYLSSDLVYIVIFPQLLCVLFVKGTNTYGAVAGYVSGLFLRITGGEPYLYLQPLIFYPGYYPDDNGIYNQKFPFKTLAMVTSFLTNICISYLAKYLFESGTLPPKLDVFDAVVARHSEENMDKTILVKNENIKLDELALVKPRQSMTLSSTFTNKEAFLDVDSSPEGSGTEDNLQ
# proCasp3 act = activators of human procaspase-3 D3A mutant, primary screen, biochemical, absorbance, PC-3 D3A mutant, single concentration; recombinant procaspase-3 D3A, Ac-DEVD-pNA absorbance 405 nm; 330,000 compounds, 0.11% hits; activation, % at 8.5 µM;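 active = activation above the mean of all tested compounds plus 3 SD, cut at about 21% in these data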;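 also: 0% = DMSO alone and 100% = DMSO wells spiked with extra 5 µM PC-3 D3A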
#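 Compound: 8.5 µM single point, 0.8% DMSO / Material: Autoprocessing-dead procaspase-3 D3A mutant enzyme / Timing: 1 h preincubation plus 2 h reaction at 25 °C / Medium: Zinc-free HEPES/NaCl buffer with 0.01% Triton X-100 at pH 7.4 / Technique: 405 nm absorbance of p-nitroaniline, reads at 0 and 120 min / Repeats: one well per compound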
# proCasp7 act = procaspase-7 activators, primary screen, counter-screen for procaspase-3 activator project, biochemical, absorbance, HTS, human; Caspase-7 (Homo sapiens), P55210; recombinant procaspase-7, Ac-DEVD-pNA absorbance 405 nm; D23A/D198A/D206A triple mutant, cannot self-cleave; scale: DMSO 0, 5 µM enzyme 100; activation, % at 8.5 µM; 330,000 compounds, 0.093% hits; AID 463210, 2010;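 active = percent activation above the screen-wide mean plus 3 SD, cut at about 25% in these data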
#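 signal = Epi-absorbance of released pNA at 405 nm, two timepoints | assay system = Uncleavable procaspase-7 mutant enzyme | reagent = Ac-DEVD-pNA substrate, 400 µM as added | times = 1 h enzyme–compound preincubation and 2 h substrate reaction, both 25 °C | benchmarks = low DMSO alone, high DMSO plus 5 µM PC-7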
# CHT inh = inhibitors of human choline transporter CHT | 310,000 compounds, 0.86% hits | CHT-expressing cells, membrane potential dye, choline response; hits give low values | B-score at 10 µM | High affinity choline transporter 1 (Homo sapiens), Q9GZV3 | AID 488975, 2010;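 active = B-score over 3 SD under the library average, and starting fluorescence ratio not unusually high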;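 also: choline stimulus applied at its EC90 after an EC20 pre-addition; B-score computed on integrated fluorescence ratio after choline addition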
# CHT block conf = CHT inhibitors, confirmation, cell-based, membrane potential dye, duplicate; CHT-expressing cells, choline membrane potential dye; LV-to-AA substituted CHT, HEK293 cells; AID 493221, 2011; shares compounds with CHT inh; 2,400 compounds, 70% hits; CHT activity remaining % of control (hits give low values), % at 10 µM;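 active = choline transporter activity left, mean of duplicates at 10 µM, below buffer-only control mean minus 3 SD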;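 also: depolarization triggered by choline at its EC90 following an EC20 pre-addition; 0% = hemicholinium-3 full block and 100% = buffer-only control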
# HEK293 MPD ctr = membrane potential effects in parental HEK293, counter-screen for CHT inhibitor project, cell-based, membrane potential dye; shares compounds with CHT inh; choline response; active = decrease or increase beyond buffer ±3SD; membrane potential ratio readout (active if shifted either direction beyond buffer ±3SD; no single direction) at 10 µM; 2,400 compounds, 4% hits; AID 493222, 2011;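 also: parental cells lack the transporter so any hit is non-specific; ratio is peak minus trough fluorescence over baseline after EC90 choline challenge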
# An asterisk follows results filed as active; i = inactive; · = not tested or not shown.
SMILES,CHT PAM,proCasp3 act,proCasp7 act,CHT inh,CHT block conf,HEK293 MPD ctr
CCc1ccc2c(c1)C1(NN=C(c3ccc(C)cc3)S1)C(=O)N2 (stereo not given),i,-50,-53,-5.9*,67%*,i
Cc1ccc(-c2cc3nc(-c4ccccc4)cc(N4CCC5(CC4)OCCO5)n3n2)cc1,i,-25,-25,i,·,·
CN1CCC(N(C)C(=S)NCCc2ccccc2)CC1,i,2,5,-7.3*,i,i
Cc1ccc(/C=C2\SC(=S)N(c3c(C)n(C)n(-c4ccccc4)c3=O)C2=O)cc1,i,-17,-15,-5.4*,60%*,i
CC1=NN(C(=O)c2ccc(Br)cc2)C(O)(C(F)(F)OC(F)(F)F)C1 (stereo not given),i,1,6,-5.1*,44%*,i
O=C(CS(=O)c1ccc(C(F)(F)F)cc1[N+](=O)[O-])Oc1ccccc1 (stereo not given),i,-6,-6,-5*,-5.7%*,i
Cn1c(=NCC(O)COc2ccccc2)sc2ccccc21 (stereo not given),i,7,-3,-19*,8.9%*,i
O=C(c1ccc(NS(=O)(=O)/C=C/c2ccccc2)cc1)N1CCCCC1,i,-3,6,i,·,·
Cc1cccc(N2CCN(C(=O)CCCn3c(=O)[nH]c4ccsc4c3=O)CC2C)c1 (stereo not given),i,12,6,-11*,19%*,i
Cc1c(CCOC(=O)CC23CC4CC(CC(C)(C4)C2)C3)sc[n+]1CC(=O)c1ccccc1,i,2,9,i,·,·
CCn1c(COc2ccc(=O)n(-c3ccccc3)n2)nnc1SCc1ccc(OC)cc1,i,-2,6,-5.3*,i,i
CC1CCN(C(=O)CN(Cc2ccc(F)cc2)S(C)(=O)=O)CC1,i,·,·,i,·,·
Cc1c(C(=O)Nc2ccc(S(=O)(=O)NCC3CCCO3)cc2)cccc1[N+](=O)[O-] (stereo not given),i,-4,-5,-5.2*,41%*,i
NC(=O)c1ccc(SCC(=O)OCC(=O)NCc2ccco2)c([N+](=O)[O-])c1,i,-13,-27,i,·,·
Cn1c(-c2ccc3ccccc3n2)[n+](C)c2ccccc21,i,6,-3,i,·,·
C=CCOc1ccccc1CN1CCCN(C)CC1,i,-1,4,i,·,·
COc1ccc(S(=O)(=O)n2nc(-c3cc(OC)c(OC)c(OC)c3)cc2N)cc1OC,i,11,5,i,·,·
S=c1nc(-c2sccc2OCc2ccc(Cl)cc2Cl)[nH][nH]1,i,-9,-5,-5*,70%*,i
Cc1cc(C)cc(NS(=O)(=O)c2ccc3[nH]c(=O)ccc3c2)c1,i,·,·,i,·,·
O=[N+]([O-])c1cc(Br)c(O)c(/C=N/Nc2nnnn2-c2cccc3ccccc23)c1,i,-7,8,-9.2*,33%*,i
CCOc1cc(/C=N/NC(=O)c2ccc(CN3CCOCC3)cc2)ccc1OC,i,-3,-2,-9*,i,i
COc1ccc(-c2csc(Cc3nnc4n3CCCCC4)n2)cc1,i,11,0,-5*,42%*,i
O=C(NNC1=C(C(=O)C(F)(F)F)CCC1)c1cccc(Cl)c1,i,4,7,-9.8*,40%*,i
CC1CCC(NC(=O)c2ccc(NC3=NC4CS(=O)(=O)CC4S3)cc2)CC1 (stereo not given),i,6,-3,-6*,34%*,i
Cc1ccccc1OC(C)C(=O)Nc1ccc(S(=O)(=O)Nc2nccs2)cc1 (stereo not given),i,0,-2,-7.2*,47%*,i
CCOC(=O)c1sc2nc(CC(C)C)c3c(c2c1N)CCC3,i,5,-6,i,·,·
